This is an account of results in ChEMBL document CHEMBL4732088, “Identification and optimization of piperlongumine analogues as potential antioxidant and anti-inflammatory agents via activation of Nrf2” (Eur J Med Chem, 2021).

Data set [1] relates to PC-12. Briefly: Neuroprotective activity against H2O2-induced cell damage in rat PC12 cells assessed as cell viability at 20 uM after 24 hrs by MTT assay (reference value: 46 +/- 4.12 %). Format: functional. As to conditions: read-out: Activity. On the technique in general: Formazan colour is commonly taken as a measure of viable cells.
Data set [2] deals with PC-12. The data set can be described thus: Neuroprotective activity against 6-OHDA-induced cell damage in rat PC12 cells assessed as cell viability at 20 uM after 24 hrs by MTT assay (reference value: 45.23 +/- 4.37 %). The class given is functional. As to conditions: for viability at 20 µM: read-out: Activity.
Data set [3] concerns PC-12. Briefly: Neuroprotective activity against 6-OHDA-induced cell damage in rat PC12 cells at 20 uM after 24 hrs by MTT assay. The class given is functional, cell-based.
Data set [4] concerns PC-12. Briefly: Neuroprotective activity against H2O2-induced cell damage in rat PC12 cells at 20 uM after 24 hrs by MTT assay. The class given is functional, cell-based.
In data set [5] the test system is PC-12. The data set can be described thus: Cytotoxicity against rat PC12 cells at 50 uM by MTT assay. The class given is cell-based. As to conditions: pc-12, 50 µM. The method in brief: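 Rat PC12 cells exposed to compounds at 50 μM; viability by MTT assay.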
The test system of data set [6] is PC-12. The data set can be described thus: Upregulation of Nrf2 expression in rat PC12 cells at 20 uM after 24 hrs by Western blot analysis. Format: functional, cell-based. In short, it runs like this: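 Rat PC12 cells exposed to compound for 24 h. Nrf2 protein detected by western blot. Mean ± SD, n = 3.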
(In western blotting, separated proteins are transferred to a membrane and probed.)

The source made the active and inactive calls. The calls are words filed in the database; no cut-off is given here.

Take `O=C(/C=C/c1ccc(F)cc1)N1CCN(C(=O)N2CCCCC2)C1=O`: the figures for the viability at 20 µM with PC-12 [1] and in the data set with PC-12 [2] were 72.8% and 72.1%, respectively.

Regarding `CC(C)(C)C(=O)N1CCN(C(=O)/C=C/c2cccc(F)c2)C1=O`, the viability at 20 µM in the data set on PC-12 [1] worked out at 71%; in the data set on PC-12 [2], 69.3%.

As for `O=C(/C=C/c1ccc(F)cc1)N1CCN(C(=O)c2ccccc2)C1=O`, the viability at 20 µM is 63.3% in the data set with PC-12 [1] and 60.3% in the data set with PC-12 [2].

As to `CC(C)(C)C(=O)N1CCN(C(=O)/C=C/c2cccc(Cl)c2)C1=O`, the viability at 20 µM with PC-12 [1] came to 69.2%; with PC-12 [2], 68.3%.

With `O=C(CCc1ccc(F)cc1)N1CCNC1=O`, the viability at 20 µM was 53.6% in the data set with PC-12 [1] and 56.3% in the data set with PC-12 [2].

In the case of `O=C(/C=C/c1ccccc1)N1CCNC1=O`, the result in the data set with PC-12 [3], in the data set with PC-12 [4] and in the data set on PC-12 [2] was Active.

For the compound `O=C(/C=C/c1ccc(F)cc1)N1CCN(C(=O)c2cccs2)C1=O`, the viability at 20 µM with PC-12 [1] was 62.2%; with PC-12 [2] it was 60.8%.

Turning to `CN(C)C(=O)N1CCN(C(=O)/C=C/c2ccc(F)cc2)C1=O`, the viability at 20 µM in the data set on PC-12 [1] was 73.8%; in the data set on PC-12 [2], 71.3%.

In the case of `CC(C)(C)C(=O)N1CCN(C(=O)/C=C/c2cccs2)C1=O`, the results for the viability at 20 µM in the data set with PC-12 [1] and in the data set with PC-12 [2] were 69.2% and 68.2%, respectively.

As to `O=C(/C=C/c1ccccc1)N1CCCCC1=O`, the result in the data set on PC-12 [3], in the data set with PC-12 [4] and in the data set on PC-12 [2] was Active.

For the compound `CC(C)(C)C(=O)N1CCN(C(=O)/C=C/c2ccccc2Cl)C1=O`, the figures for the viability at 20 µM in the data set on PC-12 [1] and in the data set with PC-12 [2] were 70% and 69%, respectively.

As for `N#Cc1ccc(C(=O)N2CCN(C(=O)/C=C/c3ccc(F)cc3)C2=O)cc1`, the viability at 20 µM was determined as 55.1% in the data set on PC-12 [1] and 52.3% with PC-12 [2]. Moreover, in the data set with PC-12 [5], the Activity result is on record as “Toxic”.

As to `O=C(/C=C/c1ccc(F)cc1)N1CCN(C(=O)CCCl)C1=O`, the viability at 20 µM came out at 43.2% with PC-12 [1] and 37.1% in the data set with PC-12 [2]. For the same compound, the Activity entry in the data set on PC-12 [5] is “Toxic”.

As for `C=C(C)C(=O)N1CCN(C(=O)/C=C/c2ccc(F)cc2)C1=O`, the results for the viability at 20 µM in the data set with PC-12 [1] and in the data set with PC-12 [2] were 38% and 30.2%, respectively. The Activity result in the data set with PC-12 [5] was “Toxic”.

`COc1cc(/C=C/C(=O)N2CCC=CC2=O)cc(OC)c1OC` [PIPLARTINE]: the Activity result with PC-12 [5] is on record as “Toxic”.

Turning to `CC(C)(C)C(=O)N1CCN(C(=O)/C=C/c2cccc3ccccc23)C1=O`, the viability at 20 µM in the data set on PC-12 [1] stood at 72.3%; with PC-12 [2] it was 71.8%.

Turning to `O=C(/C=C/c1cccs1)N1CCNC1=O`, the viability at 20 µM was found to be 65.2% in the data set with PC-12 [1] and 64.2% in the data set with PC-12 [2].

As to `O=C(/C=C/c1ccccc1)N1CCCNC1=O`, the result in the data set with PC-12 [3], with PC-12 [4] and in the data set on PC-12 [2] was Active.

As to `CCC(=O)N1CCN(C(=O)/C=C/c2ccc(F)cc2)C1=O`, the viability at 20 µM was determined as 71.6% with PC-12 [1] and 70.2% in the data set on PC-12 [2].

`CC(=O)N1CCN(C(=O)/C=C/c2ccc(F)cc2)C1=O`: the viability at 20 µM in the data set on PC-12 [1] was found to be 70.4%; with PC-12 [2], 72.3%.

`CCCC(=O)N1CCN(C(=O)/C=C/c2ccc(F)cc2)C1=O`: the viability at 20 µM in the data set with PC-12 [1] stood at 70.2%; with PC-12 [2] it was 69.3%.

Consider `CC(C)(C)C(=O)N1CCN(C(=O)/C=C/c2ccc3c(c2)OCO3)C1=O`, for which the viability at 20 µM stood at 63.3% in the data set on PC-12 [1] and 62.3% with PC-12 [2].

`O=C(/C=C/c1ccc(F)cc1)N1CCNC1=O`: the viability at 20 µM in the data set on PC-12 [1] was determined as 68.6%; in the data set on PC-12 [2], 69.1%. Also, the result with PC-12 [6] was Active.

On to `CC(C)(C)C(=O)N1CCN(C(=O)/C=C/c2ccc(Cl)cc2)C1=O`, for which the viability at 20 µM with PC-12 [1] was 72%; in the data set on PC-12 [2] it was 71.1%.

As to `CC(C)(C)C(=O)N1CCN(C(=O)/C=C/c2ccc(F)cc2)C1=O`, the viability at 20 µM with PC-12 [1] stood at 73.6%; in the data set with PC-12 [2], 72.2%.

Regarding `O=C(/C=C/c1ccc(C(F)(F)F)cc1)N1CCNC1=O`, the viability at 20 µM was found to be 67.7% in the data set on PC-12 [1] and 65.3% with PC-12 [2].

Regarding `CCN(C)C(=O)N1CCN(C(=O)CCc2ccc(F)cc2)C1=O`, the viability at 20 µM stood at 59.5% with PC-12 [1] and 62.5% in the data set with PC-12 [2].

`CC(=O)N/C(=C\c1ccccc1)C(=O)N1CCN(C(=O)C(C)(C)C)C1=O`: the viability at 20 µM in the data set on PC-12 [1] is 72.7%; with PC-12 [2], 71.2%.

In the case of `CC(C)(C)C(=O)N1CCN(C(=O)/C=C/c2c(F)cccc2Cl)C1=O`, the viability at 20 µM in the data set on PC-12 [2] amounted to 71.1%.

In the case of `CC(C)(C)C(=O)N1CCN(C(=O)/C=C/c2ccc(C(F)(F)F)cc2)C1=O`, the viability at 20 µM was determined as 72.5% with PC-12 [1] and 71.1% with PC-12 [2].

Consider `O=C(/C=C/c1ccco1)N1CCNC1=O`, for which the viability at 20 µM is 64.1% in the data set with PC-12 [1] and 60% with PC-12 [2].

As for `CC(C)(C)C(=O)N1CCN(C(=O)/C=C/c2ccccc2)C1=O`, the viability at 20 µM in the data set on PC-12 [1] was 61.5%; in the data set on PC-12 [2], 60.1%.

For the compound `C=CC(=O)N1CCN(C(=O)/C=C/c2ccc(F)cc2)C1=O`, the values for the viability at 20 µM in the data set on PC-12 [1] and in the data set on PC-12 [2] were 44% and 43.8%, respectively. For the same compound, in the data set with PC-12 [5], the Activity entry is listed as “Toxic”.

Take `CC(C)(C)C(=O)N1CCN(C(=O)/C=C/c2ccncc2)C1=O`: the viability at 20 µM was determined as 71.1% with PC-12 [1] and 69.6% in the data set on PC-12 [2].

Take `CC(C)(C)C(=O)N1CCN(C(=O)/C=C/c2ccc(C#N)cc2)C1=O`: the viability at 20 µM came to 71.4% in the data set with PC-12 [1] and 71.1% in the data set with PC-12 [2].

Regarding `CC(C)(C)C(=O)N1CCN(C(=O)/C=C/c2ccccc2F)C1=O`, the values for the viability at 20 µM with PC-12 [1] and in the data set with PC-12 [2] were 72.4% and 72.3%, respectively.

As to `CC(C)(C)C(=O)N1CCN(C(=O)/C=C/c2ccco2)C1=O`, the viability at 20 µM worked out at 69.7% in the data set on PC-12 [1] and 68.3% in the data set with PC-12 [2].
